This is an account of results in ChEMBL document CHEMBL4033659, “Novel lipid-mimetic prodrugs delivering active compounds to adipose tissue” (Eur J Med Chem, 2017).

Data set [1] can be described thus: Drug uptake in C57BL mouse subcutaneous adipose tissue at 176 umol/kg administered with high fat diet after 2 weeks by HPLC/UV analysis. Type of data set: ADME. As to conditions: in vivo, po, 336 h; call rule not given here. An outline of the steps: (§1)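 Mice received the lipid-mimetic derivatives chronically for 2 weeks. Pterostilbene and its metabolites were then quantified in blood and organs, and values are reported as mean ± st. dev. across animals.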

The nature of data set [2]: Drug uptake in C57BL mouse visceral adipose tissue assessed as retention time at 176 umol/kg administered with high fat diet after 2 weeks by HPLC/UV analysis. Type of data set: ADME. As to conditions: in vivo, po, 336 h.
A further data set has as its system Blood. In words: Drug uptake in C57BL mouse bloodstream at 176 umol/kg administered with high fat diet after 2 weeks by HPLC/UV analysis. Type of data set: ADME, tissue-based. The note with it: po, 336 h. An outline of the steps: as §1
The target of data set [3] is T1, Pancreatic triacylglycerol lipase (Sus scrofa, UniProt P00591).
T1 sequence (P00591 whole entry): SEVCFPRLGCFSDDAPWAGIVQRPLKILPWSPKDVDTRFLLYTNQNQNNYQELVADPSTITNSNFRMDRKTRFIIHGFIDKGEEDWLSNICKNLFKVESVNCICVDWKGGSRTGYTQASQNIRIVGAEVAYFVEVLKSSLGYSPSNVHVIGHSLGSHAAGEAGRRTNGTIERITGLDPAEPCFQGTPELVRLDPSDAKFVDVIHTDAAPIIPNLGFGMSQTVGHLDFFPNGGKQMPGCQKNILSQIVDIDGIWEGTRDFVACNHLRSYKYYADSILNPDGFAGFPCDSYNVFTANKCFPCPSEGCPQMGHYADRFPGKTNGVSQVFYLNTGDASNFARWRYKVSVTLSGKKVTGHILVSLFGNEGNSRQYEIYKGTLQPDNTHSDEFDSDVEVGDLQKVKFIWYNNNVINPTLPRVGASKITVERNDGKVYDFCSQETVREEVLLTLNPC
Kind of data set: Prodrug conversion assessed as porcine pancreatic lipase-mediated formation of 10-((4-(3,5-dimethoxystyryl)phenoxy)carbonylamino)decanoic acid by measuring hydrolysis rate constant K3 by HPLC/UV analysis. It is filed as ADME. As to conditions: pig.

The next data set has as its system Liver. In words: Drug uptake in C57BL mouse liver at 176 umol/kg administered with high fat diet after 2 weeks by HPLC/UV analysis. Type of data set: ADME, tissue-based. As to conditions: in vivo, po, 336 h. A digest of the protocol:
as §1

Data set [4] deals with T1, Pancreatic triacylglycerol lipase. Kind of data set: Prodrug conversion assessed as porcine pancreatic lipase-mediated formation of 2-(10-((4-(3,5-dimethoxystyryl)phenoxy)carbonylamino)decanoyloxy)-3-hydroxypropyl oleate by measuring hydrolysis rate constant K1 by HPLC/UV analysis. Type of data set: ADME. The note with it: pig.
Data set [5] can be described thus: Drug uptake in C57BL mouse visceral adipose tissue at 176 umol/kg administered with high fat diet after 2 weeks by HPLC/UV analysis. As to conditions: in vivo, po, 336 h. Type of data set: ADME. A digest of the protocol: as §1
Data set [6] deals with T1, Pancreatic triacylglycerol lipase. Kind of data set: Prodrug conversion assessed as porcine pancreatic lipase-mediated formation of 1,3-dihydroxypropan-2-yl 10-((4-(3,5-dimethoxystyryl)phenoxy)carbonylamino)decanoate by measuring hydrolysis rate constant K2 by HPLC/UV analysis. It is filed as ADME. As to conditions: pig.
Data set [7] shares this target. In words: Prodrug conversion assessed as porcine pancreatic lipase mediated formation of 10-((4-(3,5-dimethoxystyryl)phenoxy)carbonylamino)decanoic acid by measuring hydrolysis rate constant by HPLC/UV analysis. The note with it: pig. It is filed as ADME.
Data set [8] has the same target. In words: Prodrug conversion assessed as porcine pancreatic lipase-mediated formation of 10-((4-(3,5-dimethoxystyryl)phenoxy)carbonylamino)decanoic acid by measuring hydrolysis rate constant K2 by HPLC/UV analysis. It is filed as ADME. As to conditions: pig.
Data set [9] shares this target. In words: Prodrug conversion assessed as porcine pancreatic lipase-mediated formation of 1-(10-((4-(3,5-dimethoxystyryl)phenoxy)carbonylamino)decanoyloxy)-3-hydroxypropan-2-yl oleate, 10-((4-(3,5-dimethoxystyryl)phenoxy)carbonylamino)decanoic acid by measuring hydrolysis rate constant K1 by HPLC/UV analysis. As to conditions: pig. It is filed as ADME.

Each structure is given as a SMILES string.

Turning to `CCCCCCCC/C=C\CCCCCCCC(=O)OCC(COC(=O)CCCCCCC/C=C\CCCCCCCC)OC(=O)CCCCCCCCCNC(=O)Oc1ccc(/C=C/c2cc(OC)cc(OC)c2)cc1`, the Drug uptake entry in [1] is “Active”; in the data set with Blood, “Not Active”; with Liver, “Active”; in data set [5] it was “Active”. In data set [2], the Retention time was in the range of 5.8 to 6.5 min. Also, the K is 0.24 h⁻¹ in data set [3], 3.04 h⁻¹ in data set [4] and 9.49 h⁻¹ in [6].

For `CCCCCCCC/C=C\CCCCCCCC(=O)OCC(COC(=O)CCCCCCCCCNC(=O)Oc1ccc(/C=C/c2cc(OC)cc(OC)c2)cc1)OC(=O)CCCCCCC/C=C\CCCCCCCC` (stereo not given), the Drug uptake entry in data set [1] is recorded as “Active”; with Blood it was “Not Active”; with Liver it was “Active”; in data set [5], “Active”. Further, the K turned out to be 2.88 h⁻¹ in data set [7], 46.8 h⁻¹ in data set [8] and 3.24 h⁻¹ in data set [9].
